Reference: ChEMBL document CHEMBL1131619, “32-Ascomycinyloxyacetic acid derived immunosuppressants. Independence of immunophilin binding and immunosuppressive potency” (J Med Chem, 1998)

Tests used:
Homo sapiens = species on record: Homo sapiens; assay: Inhibition of human mixed lymphocyte response (MLR); format: functional
Outline: (§1)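 IC50 values are reported as mean ± SD for the stated number of determinations, using human cells or protein.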

[1] = target: Peptidyl-prolyl cis-trans isomerase FKBP1A (Homo sapiens, UniProt P62942); assay: Inhibitory binding activity against human Immunophilin-FK-506 binding protein 12; outline: as §1
Rattus norvegicus = assay: Inhibition of rat popliteal lymph node (PLN) hyperplasia when given ip; format: functional
Outline: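 Popliteal lymph node hyperplasia is induced in Lewis rats by Brown Norway rat cells, and its inhibition is measured.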

Peptidyl-prolyl cis-trans isomerase FKBP1A, sequence (P62942 whole entry): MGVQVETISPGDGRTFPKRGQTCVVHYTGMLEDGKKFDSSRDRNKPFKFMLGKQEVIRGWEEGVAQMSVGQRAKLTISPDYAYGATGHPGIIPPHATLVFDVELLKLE

SMILES	IC50 (Homo sapiens)	IC50 [1]	ED50 (Rattus norvegicus)
CC[C@@H]1/C=C(\C)C[C@H](C)C[C@H](OC)[C@H]2O[C@@](O)(C(=O)C(=O)N3CCCC[C@H]3C(=O)O[C@H](/C(C)=C/C3CC[C@@H](OCC(=O)N(C)CCc4ccccc4)[C@H](OC)C3)[C@H](C)[C@@H](O)CC1=O)[C@H](C)C[C@@H]2OC (some centres undefined)	0.64 nM	0.4 nM	> 3 mg/kg/day
CC[C@@H]1/C=C(\C)C[C@H](C)C[C@H](OC)[C@H]2O[C@@](O)(C(=O)C(=O)N3CCCC[C@H]3C(=O)O[C@H](/C(C)=C/C3CC[C@@H](OCC(=O)Nc4cccc(C(F)(F)F)c4)[C@H](OC)C3)[C@H](C)[C@@H](O)CC1=O)[C@H](C)C[C@@H]2OC (some centres undefined)	0.14 nM	470 nM	
CC[C@@H]1/C=C(\C)C[C@H](C)C[C@H](OC)[C@H]2O[C@@](O)(C(=O)C(=O)N3CCCC[C@H]3C(=O)O[C@H](/C(C)=C/C3CC[C@@H](OCC(=O)Nc4ccccn4)[C@H](OC)C3)[C@H](C)[C@@H](O)CC1=O)[C@H](C)C[C@@H]2OC (some centres undefined)	0.05 nM	2.4 nM	
CC[C@@H]1/C=C(\C)C[C@H](C)C[C@H](OC)[C@H]2O[C@@](O)(C(=O)C(=O)N3CCCC[C@H]3C(=O)O[C@H](/C(C)=C/C3CC[C@@H](OCC(=O)NCCc4ccccc4)[C@H](OC)C3)[C@H](C)[C@@H](O)CC1=O)[C@H](C)C[C@@H]2OC (some centres undefined)	0.34 nM	13 nM	> 3 mg/kg/day
CC[C@@H]1/C=C(\C)C[C@H](C)C[C@H](OC)[C@H]2O[C@@](O)(C(=O)C(=O)N3CCCC[C@H]3C(=O)O[C@H](/C(C)=C/C3CC[C@@H](OCC(=O)Nc4ccc(OC)cc4)[C@H](OC)C3)[C@H](C)[C@@H](O)CC1=O)[C@H](C)C[C@@H]2OC (some centres undefined)	0.04 nM	50 nM	
CC[C@@H]1/C=C(\C)C[C@H](C)C[C@H](OC)[C@H]2O[C@@](O)(C(=O)C(=O)N3CCCC[C@H]3C(=O)O[C@H](/C(C)=C/C3CC[C@@H](OCC(=O)N(C)Cc4ccccc4)[C@H](OC)C3)[C@H](C)[C@@H](O)CC1=O)[C@H](C)C[C@@H]2OC (some centres undefined)	0.09 nM	5.6 nM	> 3 mg/kg/day
CC[C@@H]1/C=C(\C)C[C@H](C)C[C@H](OC)[C@H]2O[C@@](O)(C(=O)C(=O)N3CCCC[C@H]3C(=O)O[C@H](/C(C)=C/C3CC[C@@H](OCC(=O)Nc4ccc(C(F)(F)F)cc4)[C@H](OC)C3)[C@H](C)[C@@H](O)CC1=O)[C@H](C)C[C@@H]2OC (some centres undefined)	0.23 nM	570 nM	
CC[C@@H]1/C=C(\C)C[C@H](C)C[C@H](OC)[C@H]2O[C@@](O)(C(=O)C(=O)N3CCCC[C@H]3C(=O)O[C@H](/C(C)=C/C3CC[C@@H](OCC(=O)Nc4ccncc4)[C@H](OC)C3)[C@H](C)[C@@H](O)CC1=O)[C@H](C)C[C@@H]2OC (some centres undefined)	0.16 nM	3.2 nM	
CC[C@@H]1/C=C(\C)C[C@H](C)C[C@H](OC)[C@H]2O[C@@](O)(C(=O)C(=O)N3CCCC[C@H]3C(=O)O[C@H](/C(C)=C/C3CC[C@@H](OCC(=O)Nc4ccc(C)cc4)[C@H](OC)C3)[C@H](C)[C@@H](O)CC1=O)[C@H](C)C[C@@H]2OC (some centres undefined)	0.02 nM	71 nM	
CC[C@@H]1/C=C(\C)C[C@H](C)C[C@H](OC)[C@H]2O[C@@](O)(C(=O)C(=O)N3CCCCC3C(=O)O[C@H](/C(C)=C/C3CC[C@@H](OCC(=O)OCc4ccccc4)[C@H](OC)C3)[C@H](C)[C@@H](O)CC1=O)[C@H](C)C[C@@H]2OC (some centres undefined)	7.62 nM	68 nM	> 3 mg/kg/day
CC[C@@H]1/C=C(\C)C[C@H](C)C[C@H](OC)[C@H]2O[C@@](O)(C(=O)C(=O)N3CCCC[C@H]3C(=O)O[C@H](/C(C)=C/C3CC[C@@H](OCC(=O)N(C)c4ccccc4)[C@H](OC)C3)[C@H](C)[C@@H](O)CC1=O)[C@H](C)C[C@@H]2OC (some centres undefined)	0.26 nM	2.9 nM	1.9 mg/kg/day
CCOC(=O)CO[C@@H]1CCC(/C=C(\C)[C@H]2OC(=O)[C@@H]3CCCCN3C(=O)C(=O)[C@]3(O)O[C@H]([C@@H](OC)C[C@@H](C)C/C(C)=C/[C@@H](CC)C(=O)C[C@H](O)[C@H]2C)[C@@H](OC)C[C@H]3C)C[C@H]1OC (some centres undefined)	0.91 nM	9.4 nM	> 3 mg/kg/day
CC[C@@H]1/C=C(\C)C[C@H](C)C[C@H](OC)[C@H]2O[C@@](O)(C(=O)C(=O)N3CCCC[C@H]3C(=O)O[C@H](/C(C)=C/C3CC[C@@H](OCC(=O)Nc4ccc(Cl)cc4)[C@H](OC)C3)[C@H](C)[C@@H](O)CC1=O)[C@H](C)C[C@@H]2OC (some centres undefined)	0.07 nM	180 nM	
CC[C@@H]1/C=C(\C)C[C@H](C)C[C@H](OC)[C@H]2O[C@@](O)(C(=O)C(=O)N3CCCC[C@H]3C(=O)O[C@H](/C(C)=C/C3CC[C@@H](OCC(=O)Nc4ccc(N5CCOCC5)cc4)[C@H](OC)C3)[C@H](C)[C@@H](O)CC1=O)[C@H](C)C[C@@H]2OC (some centres undefined)	0.58 nM	19 nM	
CC[C@@H]1/C=C(\C)C[C@H](C)C[C@H](OC)[C@H]2O[C@@](O)(C(=O)C(=O)N3CCCC[C@H]3C(=O)O[C@H](/C(C)=C/C3CC[C@@H](OCC(=O)Nc4ccc(Cl)c(Cl)c4)[C@H](OC)C3)[C@H](C)[C@@H](O)CC1=O)[C@H](C)C[C@@H]2OC (some centres undefined)	0.55 nM	500 nM	
CC[C@@H]1/C=C(\C)C[C@H](C)C[C@H](OC)[C@H]2O[C@@](O)(C(=O)C(=O)N3CCCC[C@H]3C(=O)O[C@H](/C(C)=C/C3CC[C@@H](OCC(=O)Nc4cccnc4)[C@H](OC)C3)[C@H](C)[C@@H](O)CC1=O)[C@H](C)C[C@@H]2OC (some centres undefined)	0.1 nM	3.3 nM	
CC[C@@H]1/C=C(\C)C[C@H](C)C[C@H](OC)[C@H]2O[C@@](O)(C(=O)C(=O)N3CCCC[C@H]3C(=O)O[C@H](/C(C)=C/C3CC[C@@H](OCC(=O)Nc4cccc(F)c4)[C@H](OC)C3)[C@H](C)[C@@H](O)CC1=O)[C@H](C)C[C@@H]2OC (some centres undefined)	0.16 nM	180 nM	
CC[C@@H]1/C=C(\C)C[C@H](C)C[C@H](OC)[C@H]2O[C@@](O)(C(=O)C(=O)N3CCCC[C@H]3C(=O)O[C@H](/C(C)=C/C3CC[C@@H](OCC(=O)NC4CCCCC4)[C@H](OC)C3)[C@H](C)[C@@H](O)CC1=O)[C@H](C)C[C@@H]2OC (some centres undefined)	0.47 nM	2 nM	
CC[C@@H]1/C=C(\C)C[C@H](C)C[C@H](OC)[C@H]2O[C@@](O)(C(=O)C(=O)N3CCCC[C@H]3C(=O)O[C@H](/C(C)=C/C3CC[C@@H](OCC(=O)Nc4ccc(F)cc4)[C@H](OC)C3)[C@H](C)[C@@H](O)CC1=O)[C@H](C)C[C@@H]2OC (some centres undefined)	0.03 nM	46 nM	
CC[C@@H]1/C=C(\C)C[C@H](C)C[C@H](OC)[C@H]2O[C@@](O)(C(=O)C(=O)N3CCCC[C@H]3C(=O)O[C@H](/C(C)=C/C3CC[C@@H](OCC(=O)Nc4ccccc4)[C@H](OC)C3)[C@H](C)[C@@H](O)CC1=O)[C@H](C)C[C@@H]2OC (some centres undefined)	0.29 nM	170 nM	1.4 mg/kg/day
CC[C@@H]1/C=C(\C)C[C@H](C)C[C@H](OC)[C@H]2O[C@@](O)(C(=O)C(=O)N3CCCC[C@H]3C(=O)O[C@H](/C(C)=C/C3CC[C@@H](OCC(=O)O)[C@H](OC)C3)[C@H](C)[C@@H](O)CC1=O)[C@H](C)C[C@@H]2OC (some centres undefined)	140 nM	4 nM	> 3 mg/kg/day
CC[C@@H]1/C=C(\C)C[C@H](C)C[C@H](OC)[C@H]2O[C@@](O)(C(=O)C(=O)N3CCCC[C@H]3C(=O)O[C@H](/C(C)=C/C3CC[C@@H](OCC(=O)NCc4ccccc4)[C@H](OC)C3)[C@H](C)[C@@H](O)CC1=O)[C@H](C)C[C@@H]2OC (some centres undefined)	0.79 nM	48 nM	1.2 mg/kg/day
CC[C@@H]1/C=C(\C)C[C@H](C)C[C@H](OC)[C@H]2O[C@@](O)(C(=O)C(=O)N3CCCC[C@H]3C(=O)O[C@H](/C(C)=C/C3CC[C@@H](OCC(N)=O)[C@H](OC)C3)[C@H](C)[C@@H](O)CC1=O)[C@H](C)C[C@@H]2OC (some centres undefined)	0.13 nM	0.6 nM	0.3 mg/kg/day
CC[C@@H]1/C=C(\C)C[C@H](C)C[C@H](OC)[C@H]2O[C@@](O)(C(=O)C(=O)N3CCCC[C@H]3C(=O)O[C@H](/C(C)=C/C3CC[C@@H](OCC(=O)Nc4ccc(O)cc4)[C@H](OC)C3)[C@H](C)[C@@H](O)CC1=O)[C@H](C)C[C@@H]2OC (some centres undefined)	0.14 nM	16 nM	
CC[C@@H]1/C=C(\C)C[C@H](C)C[C@H](OC)[C@H]2O[C@@](O)(C(=O)C(=O)N3CCCC[C@H]3C(=O)O[C@H](/C(C)=C/[C@@H]3CC[C@@H](O)[C@H](OC)C3)[C@H](C)[C@@H](O)CC1=O)[C@H](C)C[C@@H]2OC [ASCOMYCIN]		2.1 nM	0.3 mg/kg/day
CO[C@H]1C[C@@H]2CC[C@@H](C)[C@@](O)(O2)C(=O)C(=O)N2CCCC[C@H]2C(=O)O[C@H]([C@H](C)C[C@@H]2CC[C@@H](O)[C@H](OC)C2)CC(=O)[C@H](C)/C=C(\C)[C@@H](O)[C@@H](OC)C(=O)[C@H](C)C[C@H](C)/C=C/C=C/C=C/1C [SIROLIMUS]	1.27 nM		2.1 mg/kg/day
C=CC[C@@H]1/C=C(\C)C[C@H](C)C[C@H](OC)[C@H]2O[C@@](O)(C(=O)C(=O)N3CCCC[C@H]3C(=O)O[C@H](/C(C)=C/[C@@H]3CC[C@@H](O)[C@H](OC)C3)[C@H](C)[C@@H](O)CC1=O)[C@H](C)C[C@@H]2OC [TACROLIMUS ANHYDROUS]	0.48 nM		0.1 mg/kg/day
